Source: ChEMBL document CHEMBL1137345, “Endoperoxide derivatives from marine organisms: 1,2-dioxanes of the plakortin family as novel antimalarial agents” (J Med Chem, 2006)
pIC50: −log10 of the molar value.

Legend:
Plasmodium falciparum [1] = assay: Antimalarial activity against chloroquine-resistant Plasmodium falciparum W2 by pLDH assay; type: functional, organism-based
Summary of the method: (§1)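 P. falciparum clones D10 (CQ-sensitive, moderately mefloquine-resistant) and W2 (CQ-resistant, mefloquine-susceptible) kept in human A+ RBCs in RPMI 1640 with 10% A+ plasma, HEPES and glutamine under 1% O2/5% CO2/94% N2. Asynchronous cultures (1-1.5% parasitemia, 1% hematocrit) exposed to serial dilutions (DMSO <1% final) for 72 h at 37 °C. Parasite LDH read at OD650. IC50 reported as mean ± SD of four experiments in triplicate.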

Plasmodium falciparum [2] = assay: Antimalarial activity against chloroquine-sensitive Plasmodium falciparum D10 by pLDH assay; type: functional, organism-based; summary of the method: as §1

Row | SMILES | pIC50 (Plasmodium falciparum [1]) | pIC50 (Plasmodium falciparum [2])
1 | CC[C@H](C[C@@]1(C)C[C@@H](CC)[C@@H](CC(=O)OC)OO1)C(=O)O | 5.91 | 5.92
2 | CC[C@H](C[C@@]1(C)C[C@@H](CC)[C@@H](CC(=O)OC)OO1)[C@H]1O[C@@H]1CC | 6.30 | 5.98
3 | CC[C@H](C[C@@]1(C)C[C@@H](CC)[C@@H](CC(=O)OC)OO1)C(=O)OC | 6.11 | 6.07
4 | CC/C=C/[C@H](CC)C[C@@]1(C)C[C@@H](CC)[C@@H](CCOC(C)=O)OO1 | 6.34 | 6.08
5 | C[C@@H]1CC[C@H]2[C@@H](C)C(=O)O[C@@H]3O[C@@]4(C)CC[C@@H]1[C@]32OO4 [ARTEMISININ] | 8.05 | 7.89
6 | CC[C@H](C[C@@]1(C)C[C@@H](CC)[C@@H](CC(=O)OC)OO1)[C@@H]1O[C@H]1CC | 6.15 | 5.92
7 | CC/C=C/[C@H](CC)C[C@@]1(C)C[C@@H](CC)[C@@H](CCOC)OO1 | 6.39 | 6.13
8 | CC/C=C/[C@H](CC)C[C@@]1(C)C[C@@H](CC)[C@@H](CC(=O)OC)OO1 [PLAKORTIN] | 6.39 | 6.06
9 | CC/C=C/[C@H](CC)C[C@@]1(C)C[C@@H](CC)[C@@H](CCO)OO1 | 6.32 | 6.08
